tested on: Rattus norvegicus; assay: % inhibition of AI pressor response at 2 minutes after intravenous administration of 0.5 micro mol/kg of compound in rat; assay type: functional; conditions: not given
How it was run: (§1)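 Normotensive rats given intravenous angiotensin I challenges to raise mean arterial pressure. Compound dosed intravenously at 0.5 μmol/kg. Pressor response measured before dosing (control) and at set times afterward. Percent change from the control response taken as % inhibition. Maximal response usually seen about 2 min after dosing.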

First: O=C(N[C@H]1CCO[C@H]2CC[C@@H](C(=O)O)N2C1=O)[C@@H](S)Cc1ccccc1
Second: O=C(N[C@H]1CCC[C@H]2CC[C@@H](C(=O)O)N2C1=O)[C@@H](S)Cc1ccccc1
The Inhibition of the first is higher: 79% for the first, 75% for the second.

Compared with `CCOC(C)=O.O=C(N[C@H]1CCO[C@H]2CCC[C@@H](C(=O)O)N2C1=O)[C@@H](S)Cc1ccccc1`, `CCOC(C)=O.O=C(N[C@H]1CS[C@H]2CCC[C@@H](C(=O)O)N2C1=O)[C@@H](S)Cc1ccccc1` is lower in Inhibition: 83% for the first, 78% for the second.

Compared with `O=C(N[C@H]1CCC[C@H]2CCC[C@@H](C(=O)O)N2C1=O)[C@@H](S)Cc1ccccc1`, `O=C(N[C@H]1CCS[C@H]2CCC[C@@H](C(=O)O)N2C1=O)[C@@H](S)Cc1ccccc1` [OMAPATRILAT] is higher in Inhibition: 71% for the first, 76% for the second.

`O=C(N[C@H]1CCS[C@H]2CC[C@@H](C(=O)O)N2C1=O)[C@@H](S)Cc1ccccc1` was tested, and the Inhibition was 82%.

biological target: T1, Angiotensin-converting enzyme (Oryctolagus cuniculus, UniProt P12822); assay: In vitro inhibition of ACE (Angiotensin I converting enzyme) isolated from rabbit lung extract; conditions: read-out: I50
T1 sequence (P12822 whole entry): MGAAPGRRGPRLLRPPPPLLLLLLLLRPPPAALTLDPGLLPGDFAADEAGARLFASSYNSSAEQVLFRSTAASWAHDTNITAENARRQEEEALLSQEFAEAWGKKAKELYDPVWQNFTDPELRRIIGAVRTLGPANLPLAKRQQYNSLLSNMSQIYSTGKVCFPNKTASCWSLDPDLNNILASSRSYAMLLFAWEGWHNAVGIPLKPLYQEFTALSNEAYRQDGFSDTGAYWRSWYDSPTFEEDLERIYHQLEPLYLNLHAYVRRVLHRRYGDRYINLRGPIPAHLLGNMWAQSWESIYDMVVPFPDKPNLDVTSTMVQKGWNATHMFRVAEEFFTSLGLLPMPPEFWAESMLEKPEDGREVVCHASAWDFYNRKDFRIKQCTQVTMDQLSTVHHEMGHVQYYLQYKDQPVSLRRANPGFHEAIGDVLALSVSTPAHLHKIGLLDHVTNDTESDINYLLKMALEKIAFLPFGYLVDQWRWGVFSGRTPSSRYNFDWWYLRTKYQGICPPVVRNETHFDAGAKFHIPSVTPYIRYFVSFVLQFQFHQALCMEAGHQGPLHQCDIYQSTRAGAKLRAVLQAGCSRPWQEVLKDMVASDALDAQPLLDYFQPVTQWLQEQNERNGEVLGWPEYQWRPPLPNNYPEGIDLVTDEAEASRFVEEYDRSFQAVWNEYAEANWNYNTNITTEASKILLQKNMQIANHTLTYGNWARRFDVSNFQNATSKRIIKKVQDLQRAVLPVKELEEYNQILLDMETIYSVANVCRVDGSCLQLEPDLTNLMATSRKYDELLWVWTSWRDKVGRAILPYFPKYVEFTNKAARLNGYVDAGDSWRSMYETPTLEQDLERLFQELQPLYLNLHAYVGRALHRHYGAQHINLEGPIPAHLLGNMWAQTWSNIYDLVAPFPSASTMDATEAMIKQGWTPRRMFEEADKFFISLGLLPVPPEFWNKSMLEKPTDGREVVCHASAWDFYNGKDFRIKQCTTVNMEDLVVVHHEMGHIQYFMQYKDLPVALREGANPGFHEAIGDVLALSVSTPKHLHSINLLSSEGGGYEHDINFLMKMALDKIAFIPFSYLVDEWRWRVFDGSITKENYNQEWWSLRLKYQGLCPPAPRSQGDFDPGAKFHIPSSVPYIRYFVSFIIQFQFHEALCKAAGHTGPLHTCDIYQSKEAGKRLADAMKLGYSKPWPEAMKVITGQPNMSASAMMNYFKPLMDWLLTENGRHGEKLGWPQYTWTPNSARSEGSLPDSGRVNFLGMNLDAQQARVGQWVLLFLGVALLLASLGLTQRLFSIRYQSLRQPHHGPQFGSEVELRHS
How it was run: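 Enzyme source is rabbit lung extract; substrate hippuryl-L-histidyl-L-leucine (HHL); I50 reported.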

`O=C(N[C@H]1CCO[C@H]2CC[C@@H](C(=O)O)N2C1=O)[C@@H](S)Cc1ccccc1` and `CCOC(C)=O.O=C(N[C@H]1CCO[C@H]2CCC[C@@H](C(=O)O)N2C1=O)[C@@H](S)Cc1ccccc1` are within 1.5-fold of each other in IC50: 7 nM for the first, 8 nM for the second.

`CCOC(C)=O.O=C(N[C@H]1CS[C@H]2CCC[C@@H](C(=O)O)N2C1=O)[C@@H](S)Cc1ccccc1` and `O=C(N[C@H]1CCS[C@H]2CCC[C@@H](C(=O)O)N2C1=O)[C@@H](S)Cc1ccccc1` [OMAPATRILAT] are the same in IC50: 5 nM for the first, 5 nM for the second.

Work on `O=C(N[C@H]1CCS[C@H]2CC[C@@H](C(=O)O)N2C1=O)[C@@H](S)Cc1ccccc1` yielded an IC50 of 4 nM.

tested on: Rattus norvegicus; assay: Decreased Mean arterial pressure (MAP) in rat after single oral dose of 30 umol/kg; assay type: functional, Artery; conditions: not given
How it was run: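 Conscious sodium-depleted spontaneously hypertensive rats, n = 7 per group. Single oral dose of 30 μmol/kg (~12 mg/kg); vehicle 5% NaHCO3. Mean arterial pressure followed as change from pre-dose baseline over 24 h.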

First: CCC(=O)O[C@@H](O[P@](=O)(CCCCc1ccccc1)CC(=O)N1C[C@H](C2CCCCC2)C[C@H]1C(=O)O)C(C)C [FOSINOPRIL]
Second: O=C(N[C@H]1CCS[C@H]2CCC[C@@H](C(=O)O)N2C1=O)[C@@H](S)Cc1ccccc1 [OMAPATRILAT]
The MAP of the first is lower: 20 mmHg for the first, 40 mmHg for the second.

tested on: Rattus norvegicus; assay: % inhibition of AI pressor response at 60 minutes after intravenous administration of 0.5 micro mol/kg of compound in rat; assay type: functional; conditions: not given; how it was run: as §1

`O=C(N[C@H]1CCO[C@H]2CC[C@@H](C(=O)O)N2C1=O)[C@@H](S)Cc1ccccc1` and `O=C(N[C@H]1CCC[C@H]2CC[C@@H](C(=O)O)N2C1=O)[C@@H](S)Cc1ccccc1` are the same in Inhibition: 3% for the first, 3% for the second.

First: O=C(N[C@H]1CCC[C@H]2CCC[C@@H](C(=O)O)N2C1=O)[C@@H](S)Cc1ccccc1
Second: O=C(N[C@H]1CCS[C@H]2CCC[C@@H](C(=O)O)N2C1=O)[C@@H](S)Cc1ccccc1 [OMAPATRILAT]
The Inhibition of the first is lower: 35% for the first, 60% for the second.

`O=C(N[C@H]1CCS[C@H]2CC[C@@H](C(=O)O)N2C1=O)[C@@H](S)Cc1ccccc1` gave an Inhibition of 60%.

biological target: T2, Neprilysin (Rattus norvegicus, UniProt P07861); assay: In vitro inhibition of neutral endopeptidase purified from rat kidney using fluorimetry assay; conditions: read-out: I50
T2 sequence (P07861 whole entry): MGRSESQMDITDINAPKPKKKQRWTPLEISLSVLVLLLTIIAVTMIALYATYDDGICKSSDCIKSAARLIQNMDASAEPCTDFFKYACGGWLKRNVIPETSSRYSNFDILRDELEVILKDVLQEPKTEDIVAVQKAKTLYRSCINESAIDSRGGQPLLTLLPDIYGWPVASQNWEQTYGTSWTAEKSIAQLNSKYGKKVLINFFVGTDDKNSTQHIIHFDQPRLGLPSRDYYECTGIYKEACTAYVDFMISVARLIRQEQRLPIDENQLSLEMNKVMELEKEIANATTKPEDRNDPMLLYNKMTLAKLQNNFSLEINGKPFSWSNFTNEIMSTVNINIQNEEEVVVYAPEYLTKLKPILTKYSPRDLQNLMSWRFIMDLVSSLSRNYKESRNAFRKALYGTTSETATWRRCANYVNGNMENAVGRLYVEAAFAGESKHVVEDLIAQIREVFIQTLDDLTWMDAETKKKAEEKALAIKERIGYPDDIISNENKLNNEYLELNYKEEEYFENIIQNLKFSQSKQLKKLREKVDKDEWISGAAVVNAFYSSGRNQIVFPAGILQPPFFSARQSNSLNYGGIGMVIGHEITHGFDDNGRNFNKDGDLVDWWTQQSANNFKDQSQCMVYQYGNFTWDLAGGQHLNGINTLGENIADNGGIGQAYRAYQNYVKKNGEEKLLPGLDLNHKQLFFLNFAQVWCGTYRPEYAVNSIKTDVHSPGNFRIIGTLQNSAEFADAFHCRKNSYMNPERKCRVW
How it was run: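 Enzyme from purified rat kidney; fluorometric read-out with dansyl-Gly-Phe-Arg as substrate; I50 reported.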

Compared with `O=C(N[C@H]1CCO[C@H]2CC[C@@H](C(=O)O)N2C1=O)[C@@H](S)Cc1ccccc1`, `CCOC(C)=O.O=C(N[C@H]1CCO[C@H]2CCC[C@@H](C(=O)O)N2C1=O)[C@@H](S)Cc1ccccc1` is 2.9-fold lower in IC50: 26 nM for the first, 9 nM for the second. The second is the more potent here.

Compared with `CCOC(C)=O.O=C(N[C@H]1CS[C@H]2CCC[C@@H](C(=O)O)N2C1=O)[C@@H](S)Cc1ccccc1`, `O=C(N[C@H]1CCS[C@H]2CCC[C@@H](C(=O)O)N2C1=O)[C@@H](S)Cc1ccccc1` [OMAPATRILAT] is 5.2-fold lower in IC50: 42 nM for the first, 8 nM for the second. The second is the more potent here.

`O=C(N[C@H]1CCS[C@H]2CC[C@@H](C(=O)O)N2C1=O)[C@@H](S)Cc1ccccc1` was tested, and the IC50 was 4 nM.

tested on: Rattus norvegicus; assay: 50% inhibition of the AI pressor response in normotensive rat after intravenous administration at a dose 0.5 umol/kg; assay type: functional; conditions: not given

Going from `O=C(N[C@H]1CCO[C@H]2CC[C@@H](C(=O)O)N2C1=O)[C@@H](S)Cc1ccccc1` to `CCOC(C)=O.O=C(N[C@H]1CCO[C@H]2CCC[C@@H](C(=O)O)N2C1=O)[C@@H](S)Cc1ccccc1`, the ED50 falls from 0.06 µmol/kg to 0.05 µmol/kg.

Compared with `CCOC(C)=O.O=C(N[C@H]1CS[C@H]2CCC[C@@H](C(=O)O)N2C1=O)[C@@H](S)Cc1ccccc1`, `O=C(N[C@H]1CCS[C@H]2CCC[C@@H](C(=O)O)N2C1=O)[C@@H](S)Cc1ccccc1` [OMAPATRILAT] is lower in ED50: 0.23 µmol/kg for the first, 0.07 µmol/kg for the second.

Work on `O=C(N[C@H]1CCS[C@H]2CC[C@@H](C(=O)O)N2C1=O)[C@@H](S)Cc1ccccc1` yielded an ED50 of 0.03 µmol/kg.

tested on: Rattus norvegicus; assay: % inhibition of AI pressor response at 120 minutes after intravenous administration of 0.5 micro mol/kg of compound in rat; assay type: functional; conditions: not given; how it was run: as §1

Going from `O=C(N[C@H]1CCC[C@H]2CCC[C@@H](C(=O)O)N2C1=O)[C@@H](S)Cc1ccccc1` to `O=C(N[C@H]1CCS[C@H]2CCC[C@@H](C(=O)O)N2C1=O)[C@@H](S)Cc1ccccc1` [OMAPATRILAT], the Inhibition rises from 11% to 58%.

`O=C(N[C@H]1CCS[C@H]2CC[C@@H](C(=O)O)N2C1=O)[C@@H](S)Cc1ccccc1` gave an Inhibition of 25%.

tested on: Rattus norvegicus; assay: % inhibition of AI pressor response at 30 minutes after intravenous administration of 0.5 micro mol/kg of compound in rat; assay type: functional; conditions: not given; how it was run: as §1

Going from `O=C(N[C@H]1CCO[C@H]2CC[C@@H](C(=O)O)N2C1=O)[C@@H](S)Cc1ccccc1` to `O=C(N[C@H]1CCC[C@H]2CC[C@@H](C(=O)O)N2C1=O)[C@@H](S)Cc1ccccc1`, the Inhibition falls from 63% to 34%.

`CCOC(C)=O.O=C(N[C@H]1CCO[C@H]2CCC[C@@H](C(=O)O)N2C1=O)[C@@H](S)Cc1ccccc1` and `CCOC(C)=O.O=C(N[C@H]1CS[C@H]2CCC[C@@H](C(=O)O)N2C1=O)[C@@H](S)Cc1ccccc1` are the same in Inhibition: 3% for the first, 3% for the second.

Going from `O=C(N[C@H]1CCC[C@H]2CCC[C@@H](C(=O)O)N2C1=O)[C@@H](S)Cc1ccccc1` to `O=C(N[C@H]1CCS[C@H]2CCC[C@@H](C(=O)O)N2C1=O)[C@@H](S)Cc1ccccc1` [OMAPATRILAT], the Inhibition rises from 65% to 66%.

`O=C(N[C@H]1CCS[C@H]2CC[C@@H](C(=O)O)N2C1=O)[C@@H](S)Cc1ccccc1` gave an Inhibition of 76%.

Reference: ChEMBL document CHEMBL1130034, “Dual metalloprotease inhibitors: mercaptoacetyl-based fused heterocyclic dipeptide mimetics as inhibitors of angiotensin-converting enzyme and neutral endopeptidase” (J Med Chem, 1997)
